Calls of active or inactive are those of the source. The calls are words filed in the database; no cut-off is given here.
Tests used:
[1] = Cytotoxicity against rat L6 cells assessed as cell growth inhibition incubated for 6 days by resazurin dye based assay; type: toxicity
In short: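 Rat L6 myoblasts seeded at 1×10⁴ mL⁻¹ in RPMI-1640 with a range of compound concentrations, 6 days at 37 °C; resazurin added, 6 h further, fluorescence ex 545/em 590 nm.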

[2] = Selectivity index, ratio of EC50 for cytotoxicity against rat L6 cells to EC50 for antitrypanosomal activity against bloodstream form of Trypanosoma brucei brucei 221a variant; type: toxicity, cell-based; conditions: read-out: Ratio EC50
In short: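 L6 rat myoblasts seeded at 1×10^4 mL^-1 in RPMI-1640 with a compound concentration range for 6 days at 37 °C. Resazurin added for 6 h, then fluorescence read.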

[3] = tested on: Trypanosoma brucei; assay: Antitrypanosomal activity against blood stream form of Trypanosoma brucei 221a variant assessed as parasite growth inhibition at 0.15 to 4.8 nM preincubated for 24 hrs followed by subculturing with fresh medium with compounds and measured after 2 days by resazurin dye based fluorescence analysis; type: functional, organism-based; conditions: dose 0.15-4.8 nM, time 3.0 day
In short: (§1)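 Bloodstream-form T. brucei seeded in flasks at 10^5 mL^-1 with a range of compound concentrations. Every 24 h parasites were sub-cultured back to 10^5 mL^-1 in continued compound presence, through day 10. Growth reported as cumulative parasite number. In a washout arm, parasites were exposed for 3 days, moved to compound-free medium and followed for 12 days.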

[4] = tested on: Trypanosoma brucei; assay: Antitrypanosomal activity against blood stream form of Trypanosoma brucei 221a variant assessed as lethality at >=1.2 nM incubated for 3 days followed by replacement with fresh medium without compound and measured for 12 days by resazurin dye based fluorescence analysis relative to control; type: functional; conditions: time 3 day; in short: as §1
[5] = Toxicity in BALB/c mouse infected with bioluminescent Trypanosoma brucei brucei GVR35-VSL2 expressing red-shifted luciferase assessed as piloerection in animal at 0.25 to 20 mg/kg, ip administered once daily for 4 days; type: organism-based; conditions: in vivo, 96 h, dose 0.25-20 mg/kg, time 4 day
In short: (§2)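 Infected BALB/c mice (bioluminescent T. brucei, 30,000 parasites) dosed i.p. or orally once daily for 4 days starting day 4 post-infection; observed for piloerection, hunching, shaking, lack of activity and body weight change.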

[6] = Toxicity in BALB/c mouse infected with bioluminescent Trypanosoma brucei brucei GVR35-VSL2 expressing red-shifted luciferase assessed as shaking in animal at 0.25 to 20 mg/kg, ip administered once daily for 4 days; type: organism-based; conditions: in vivo, 96 h, dose 0.25-20 mg/kg, time 4 day; in short: as §2
[7] = Drug localization in lysosomes of Trypanosoma brucei bloodstream form assessed as colocalization at 10 ug/ml incubated upto 180 mins by LysoTrack dye based fluorescence microscopy; type: ADME, subcellular, Lysosome; conditions: 3 h, dose 10 µg/ml
In short: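 Parasites pre-loaded with 100 nM LysoTracker for 45 min, washed, then exposed to compound 10 μg mL⁻¹; aliquots fixed in 4% PFA at each timepoint, DAPI-mounted, imaged by fluorescence microscopy.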

[8] = tested on: Trypanosoma brucei; assay: Resistance development in blood stream form of Trypanosoma brucei assessed as fold increase in resistance at 10 ug/ml preincubated for 6 hrs with bafilomycin Al followed by compound addition and measured after 48 hrs by resazurin dye-based analysis; type: functional; conditions: dose 10 µg/ml
In short: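 Bloodstream-form T. brucei pre-incubated 6 h in 4 or 8 nM bafilomycin A1, then given compound and kept in BafA1. The run then followed the 48 h microtiter resazurin assay: start at 2.5×10^4 mL^-1, 37 °C, 16 h resazurin, fluorescence ex 545/em 590 nm. Done in triplicate.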

[9] = Drug localization in lysosomes of Trypanosoma brucei bloodstream form at 10 ug/ml measured after 6 hrs in presence of bafilomycin Al by TbCatL antibody based immunofluorescence microscopy; type: ADME, subcellular, Lysosome; conditions: dose 10 µg/ml
In short: (§3)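 Parasites exposed to compound 10 μg mL⁻¹ for 6 h, with or without BafA1 8 nM; fixed 4% PFA, permeabilized 0.1% Triton X-100, blocked 1% BSA, rabbit anti-TbCatL 1:200 overnight at 4 °C, then Alexa 488 anti-rabbit 2 μg mL⁻¹ 1 h at 37 °C; fluorescence microscopy.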

[10] = Drug localization in endosome of Trypanosoma brucei bloodstream form at 10 ug/ml measured after 6 hrs in presence of bafilomycin Al by TbCatL antibody based immunofluorescence microscopy; type: ADME, subcellular; conditions: dose 10 µg/ml; in short: as §3
[11] = Toxicity in BALB/c mouse infected with bioluminescent Trypanosoma brucei brucei GVR35-VSL2 expressing red-shifted luciferase assessed as shaking in animal at 20 mg/kg, po administered once daily for 4 days; type: organism-based; conditions: in vivo, 96 h, time 4 day; in short: as §2
[12] = Toxicity in BALB/c mouse infected with bioluminescent Trypanosoma brucei brucei GVR35-VSL2 expressing red-shifted luciferase assessed as lack of activity in animal at 20 mg/kg, po administered once daily for 4 days; type: organism-based; conditions: in vivo, 96 h, time 4 day; in short: as §2
[13] = tested on: Trypanosoma brucei; assay: Resistant development in Trypanosoma brucei harboring aqp null mutants assessed as fold reduction in sensitivity incubated for 48 hrs by resazurin dye based analysis relative to control; type: functional
In short: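 Tbaqp null mutant bloodstream lines tested in the 48 h resazurin microtiter assay: 2.5×10^4 parasites mL^-1 at 37 °C, then 16 h with resazurin and fluorescence read-out. EC50 found for each line in triplicate.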

[14] = Drug localization in lysosomes of Trypanosoma brucei bloodstream form at 10 ug/ml measured after 6 hrs by TbCatL antibody based immunofluorescence microscopy; type: ADME, subcellular, Lysosome; conditions: dose 10 µg/ml; in short: as §3

CS(=O)(=O)O.CS(=O)(=O)O.N=C(N)c1ccc2nc(C3CCC(c4nc5ccc(C(=N)N)cc5s4)CC3)sc2c1 (centres undefined)
EC50 at 6 days [1]: 13.4 µM | selectivity ratio [2]: 26300 | Activity [3]: Active | Activity [4]: 100% | Activity [5]: Non-Toxic | Activity [6]: Non-Toxic | Drug uptake [7]: Active | fold change (FC) [8]: 5 | Drug uptake [9]: Not Active | Drug uptake [10]: Not Active | Activity [11]: Non-Toxic | Activity [12]: Non-Toxic | fold change (FC) [13]: 1.3 | Drug uptake [14]: Active
